# In ChEMBL document CHEMBL4196175, “First SAR Study for Overriding NRAS Mutant Driven Acute Myeloid Leukemia” (J Med Chem, 2018):
# Activity calls are given as the source filed them. No cut-off for these calls is given here.
# Legend:
# OCI-AML-3 [1] = assay: Growth inhibition of human OCI-AML3 cells harboring NRAS-Q61L mutant after 72 hrs by celltiter-glo assay; assay type: functional; details: OCI-AML-3, 72 h
# [2] = Growth inhibition of parental mouse BA/F3 cells after 72 hrs by celltiter-glo assay; assay type: cell-based, BaF3
# Mus musculus = organism: Mus musculus; assay: Inhibition of ACK1/GCK in mouse BA/F3 cells assessed as reduction in NRAS-G12D mutant-mediated cell proliferation after 72 hrs by celltiter-glo assay; assay type: cell-based
# [3] = target: T1, Mitogen-activated protein kinase kinase kinase kinase 2 (Homo sapiens, UniProt Q12851); assay: Inhibition of GCK (unknown origin) by radiometric biochemical kinase assay
# T1 sequence (Q12851 whole entry): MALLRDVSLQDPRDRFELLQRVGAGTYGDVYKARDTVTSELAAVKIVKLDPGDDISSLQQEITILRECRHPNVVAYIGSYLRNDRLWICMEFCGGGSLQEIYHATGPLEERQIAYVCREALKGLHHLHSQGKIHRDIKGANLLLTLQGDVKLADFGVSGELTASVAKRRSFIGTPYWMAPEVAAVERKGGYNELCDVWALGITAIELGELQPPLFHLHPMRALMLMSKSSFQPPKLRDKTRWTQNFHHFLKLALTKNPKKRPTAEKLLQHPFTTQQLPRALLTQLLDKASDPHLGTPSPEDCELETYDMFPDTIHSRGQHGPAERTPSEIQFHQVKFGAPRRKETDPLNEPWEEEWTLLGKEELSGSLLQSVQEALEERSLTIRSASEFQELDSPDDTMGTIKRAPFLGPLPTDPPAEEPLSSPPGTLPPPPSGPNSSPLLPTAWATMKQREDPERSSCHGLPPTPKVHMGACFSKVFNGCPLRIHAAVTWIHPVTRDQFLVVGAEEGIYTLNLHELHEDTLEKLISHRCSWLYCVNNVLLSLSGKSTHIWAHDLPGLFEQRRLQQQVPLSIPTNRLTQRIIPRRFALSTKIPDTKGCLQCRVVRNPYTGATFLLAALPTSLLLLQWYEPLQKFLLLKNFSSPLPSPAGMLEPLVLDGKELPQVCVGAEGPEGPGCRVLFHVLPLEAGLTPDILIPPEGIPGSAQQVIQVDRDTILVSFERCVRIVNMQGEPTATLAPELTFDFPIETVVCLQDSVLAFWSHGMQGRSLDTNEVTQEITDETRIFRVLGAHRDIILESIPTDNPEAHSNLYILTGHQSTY
# OCI-AML-3 [4] = assay: Growth inhibition of ACK1/GCK knockdown human OCI-AML3 cells harboring NRAS-Q61L mutant at 0.5 uM after 72 hrs by celltiter-glo assay; assay type: functional, cell-based
# Activated CDC42 kinase 1 = Activated CDC42 kinase 1 (Homo sapiens, UniProt Q07912); assay: Inhibition of ACK1 (unknown origin) by radiometric biochemical kinase assay
# [5] = Growth inhibition of parental human U937 cells after 72 hrs by celltiter-glo assay; assay type: cell-based, U-937
# [6] = Metabolic stability in dog liver microsomes assessed as compound remaining at 1 uM after 30 mins; assay type: ADME, Canis lupus familiaris, microsome; details: read-out: Stability
# OCI-AML-3 [7] = assay: Growth inhibition of ACK1/GCK knockdown human OCI-AML3 cells harboring NRAS-Q61L mutant at 0.05 uM after 72 hrs by celltiter-glo assay; assay type: functional, cell-based
# CYP3A4 = CYP3A4 (Homo sapiens, UniProt P08684); assay: Inhibition of CYP3A4 (unknown origin) assessed as activity remaining at 10 uM relative to control; assay type: ADME; details: read-out: Activity
# [8] = Metabolic stability in rat liver microsomes assessed as compound remaining at 1 uM after 30 mins; assay type: ADME, microsome; details: read-out: Stability
# [9] = Metabolic stability in mouse liver microsomes assessed as compound remaining at 1 uM after 30 mins; assay type: ADME, microsome; details: read-out: Stability
# CYP1A2 = target: T2, CYP1A2 (Homo sapiens, UniProt P05177); assay: Inhibition of CYP1A2 (unknown origin) assessed as activity remaining at 10 uM relative to control; assay type: ADME; details: read-out: Activity
# T2 sequence (P05177 whole entry): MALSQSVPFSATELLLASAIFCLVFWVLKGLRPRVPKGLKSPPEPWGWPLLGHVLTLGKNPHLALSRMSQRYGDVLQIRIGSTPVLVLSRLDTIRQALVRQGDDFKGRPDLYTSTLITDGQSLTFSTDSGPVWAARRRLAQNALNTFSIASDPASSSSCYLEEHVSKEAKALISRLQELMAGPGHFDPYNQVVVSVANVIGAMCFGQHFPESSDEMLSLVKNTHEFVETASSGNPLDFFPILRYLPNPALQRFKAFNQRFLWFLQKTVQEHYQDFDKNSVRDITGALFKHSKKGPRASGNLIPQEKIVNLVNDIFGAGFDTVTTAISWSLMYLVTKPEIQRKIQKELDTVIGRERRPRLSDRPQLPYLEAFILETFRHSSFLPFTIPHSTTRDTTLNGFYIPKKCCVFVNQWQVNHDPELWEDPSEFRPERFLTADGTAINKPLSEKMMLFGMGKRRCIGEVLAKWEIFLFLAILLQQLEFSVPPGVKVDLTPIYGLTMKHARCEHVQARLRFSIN
# CYP2C9 = CYP2C9 (Homo sapiens, UniProt P11712); assay: Inhibition of CYP2C9 (unknown origin) assessed as activity remaining at 10 uM relative to control; assay type: ADME; details: read-out: Activity
# [10] = Metabolic stability in human liver microsomes assessed as compound remaining at 1 uM after 30 mins; assay type: ADME, microsome; details: read-out: Stability
# CYP2D6 = CYP2D6 (Homo sapiens, UniProt P10635); assay: Inhibition of CYP2D6 (unknown origin) assessed as activity remaining at 10 uM relative to control; assay type: ADME; details: read-out: Activity
# [11] = Selectivity index, ratio of GI50 for parental human U937 cells to GI50 for human OCI-AML3 cells harboring NRAS-Q61L mutant
# Procedure, shortened: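 Human AML lines OCI-AML3 (NRAS mutant) and U937 (NRAS wild-type) were exposed to inhibitors for 72 h. GI50 is the concentration giving half-maximal growth inhibition, averaged with SD (n = 3, duplicate). The index is the U937 GI50 divided by the OCI-AML3 GI50.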
# OCI-AML-3 [12] = assay: Growth inhibition of ACK1/GCK knockdown human OCI-AML3 cells harboring NRAS-Q61L mutant at 0.2 uM after 72 hrs by celltiter-glo assay; assay type: functional, cell-based
# Chain of CYP2C9 (P11712 whole entry): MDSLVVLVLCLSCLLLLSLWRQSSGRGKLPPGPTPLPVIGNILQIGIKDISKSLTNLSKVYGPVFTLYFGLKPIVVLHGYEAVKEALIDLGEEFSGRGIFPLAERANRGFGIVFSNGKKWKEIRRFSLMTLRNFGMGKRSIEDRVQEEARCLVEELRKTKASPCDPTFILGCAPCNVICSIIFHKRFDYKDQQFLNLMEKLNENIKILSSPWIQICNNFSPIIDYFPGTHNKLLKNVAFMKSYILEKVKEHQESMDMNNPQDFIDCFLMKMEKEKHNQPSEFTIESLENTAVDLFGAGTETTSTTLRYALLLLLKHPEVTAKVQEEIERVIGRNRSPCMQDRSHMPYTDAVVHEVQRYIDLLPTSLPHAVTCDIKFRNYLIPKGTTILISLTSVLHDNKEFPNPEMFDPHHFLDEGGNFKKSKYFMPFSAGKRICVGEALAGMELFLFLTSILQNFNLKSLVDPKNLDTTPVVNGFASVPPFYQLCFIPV
# Chain of Activated CDC42 kinase 1 (Q07912 whole entry): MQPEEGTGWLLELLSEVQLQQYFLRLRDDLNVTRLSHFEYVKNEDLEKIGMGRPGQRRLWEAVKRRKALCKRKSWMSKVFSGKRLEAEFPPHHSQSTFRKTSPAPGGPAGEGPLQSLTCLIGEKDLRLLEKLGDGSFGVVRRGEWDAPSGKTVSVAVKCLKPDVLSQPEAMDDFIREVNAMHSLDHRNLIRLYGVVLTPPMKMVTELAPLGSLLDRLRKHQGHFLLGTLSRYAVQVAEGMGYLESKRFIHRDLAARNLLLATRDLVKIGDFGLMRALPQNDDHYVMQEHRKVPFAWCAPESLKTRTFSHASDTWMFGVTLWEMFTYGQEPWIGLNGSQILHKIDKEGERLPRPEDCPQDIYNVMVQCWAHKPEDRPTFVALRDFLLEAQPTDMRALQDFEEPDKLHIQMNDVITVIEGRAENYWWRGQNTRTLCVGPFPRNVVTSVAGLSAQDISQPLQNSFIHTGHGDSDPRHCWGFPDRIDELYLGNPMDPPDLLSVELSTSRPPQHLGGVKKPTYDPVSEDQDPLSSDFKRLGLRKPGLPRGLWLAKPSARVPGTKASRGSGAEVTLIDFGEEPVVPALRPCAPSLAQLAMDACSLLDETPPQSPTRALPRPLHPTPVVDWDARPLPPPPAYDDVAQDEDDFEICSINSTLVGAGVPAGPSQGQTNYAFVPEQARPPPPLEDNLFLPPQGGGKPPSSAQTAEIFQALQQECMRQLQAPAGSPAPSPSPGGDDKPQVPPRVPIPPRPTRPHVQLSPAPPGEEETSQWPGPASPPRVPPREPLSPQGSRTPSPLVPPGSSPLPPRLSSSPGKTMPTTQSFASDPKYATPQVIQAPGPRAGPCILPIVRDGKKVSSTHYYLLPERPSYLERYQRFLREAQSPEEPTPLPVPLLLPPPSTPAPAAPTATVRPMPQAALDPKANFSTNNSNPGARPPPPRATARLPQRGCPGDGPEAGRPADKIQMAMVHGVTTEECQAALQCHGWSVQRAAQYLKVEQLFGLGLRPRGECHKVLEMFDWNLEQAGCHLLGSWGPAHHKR
# Chain of CYP3A4 (P08684 whole entry): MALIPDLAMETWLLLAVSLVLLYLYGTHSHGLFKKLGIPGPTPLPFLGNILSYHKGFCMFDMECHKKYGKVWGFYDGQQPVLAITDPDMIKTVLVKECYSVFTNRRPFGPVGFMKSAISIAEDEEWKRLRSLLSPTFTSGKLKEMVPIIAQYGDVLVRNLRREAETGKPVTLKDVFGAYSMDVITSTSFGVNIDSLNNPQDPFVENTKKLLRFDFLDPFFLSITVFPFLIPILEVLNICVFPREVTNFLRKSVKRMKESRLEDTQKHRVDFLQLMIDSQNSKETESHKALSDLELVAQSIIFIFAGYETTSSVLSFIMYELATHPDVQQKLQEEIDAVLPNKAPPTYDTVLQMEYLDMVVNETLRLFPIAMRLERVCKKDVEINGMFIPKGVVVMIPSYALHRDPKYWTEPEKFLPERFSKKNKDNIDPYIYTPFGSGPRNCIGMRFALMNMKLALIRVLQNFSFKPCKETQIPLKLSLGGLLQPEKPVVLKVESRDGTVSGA
# Chain of CYP2D6 (P10635 whole entry): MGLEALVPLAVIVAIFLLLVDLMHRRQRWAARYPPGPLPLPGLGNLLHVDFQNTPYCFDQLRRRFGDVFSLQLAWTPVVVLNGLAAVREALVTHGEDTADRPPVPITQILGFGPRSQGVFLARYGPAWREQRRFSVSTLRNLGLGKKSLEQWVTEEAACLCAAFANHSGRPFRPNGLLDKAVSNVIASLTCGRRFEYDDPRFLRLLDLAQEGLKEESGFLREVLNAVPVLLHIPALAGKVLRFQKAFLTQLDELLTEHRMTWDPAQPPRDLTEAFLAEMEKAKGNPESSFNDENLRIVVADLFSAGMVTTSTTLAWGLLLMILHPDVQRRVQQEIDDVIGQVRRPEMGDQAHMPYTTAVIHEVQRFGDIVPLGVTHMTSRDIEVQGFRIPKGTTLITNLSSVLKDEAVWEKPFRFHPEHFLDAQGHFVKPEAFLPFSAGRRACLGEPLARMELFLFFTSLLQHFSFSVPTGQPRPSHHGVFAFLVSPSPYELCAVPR
Structure (SMILES),GI50 (OCI-AML-3 [1]),GI50 at 72 h [2],GI50 (Mus musculus),IC50 [3],growth inhibition (GI) (OCI-AML-3 [4]),IC50 (Activated CDC42 kinase 1),GI50 at 72 h [5],"remaining at 0.5 h, 1 µM [6]",growth inhibition (GI) (OCI-AML-3 [7]),activity at 10 µM (CYP3A4),"remaining at 0.5 h, 1 µM [8]","remaining at 0.5 h, 1 µM [9]",activity at 10 µM (CYP1A2),activity at 10 µM (CYP2C9),"remaining at 0.5 h, 1 µM [10]",activity at 10 µM (CYP2D6),RatioGI50 [11],growth inhibition (GI) (OCI-AML-3 [12])
Cc1ccc(NC(=O)c2cccc(C(F)(F)F)c2)cc1N1Cc2cnc(NCCO)nc2N(C)C1=O,0.367 µM,3.29 µM,0.29 µM,0.033 µM,Active,0.021 µM,8.53 µM,–,–,–,–,–,–,–,–,–,–,–
Cc1ccc(Nc2ncc3c(n2)N(C)C(=O)N(c2cc(NC(=O)c4ccc(N5CCN(C)CC5)c(C(F)(F)F)c4)ccc2C)C3)cn1,–,0.685 µM,0.341 µM,0.01 µM,–,0.028 µM,–,–,–,–,–,–,–,–,–,–,–,–
Cc1ccc(NC(=O)c2cccc(C(F)(F)F)c2)cc1N1Cc2cnc(NC3CC3)nc2N(C)C1=O,–,5.06 µM,0.547 µM,0.042 µM,–,0.035 µM,–,–,–,–,–,–,–,–,–,–,–,–
Cc1ccc(NC(=O)c2ccc(CN3CCC(N(C)C)C3)c(C(F)(F)F)c2)cc1N1Cc2cnc(Nc3cnn(C)c3)nc2N(C)C1=O (stereo not given),–,0.414 µM,0.068 µM,0.008 µM,–,0.025 µM,–,–,–,–,–,–,–,–,–,–,–,–
CCN1CCN(c2ccc(Nc3ncc4c(n3)N(C)C(=O)N(c3cc(NC(=O)c5cccc(C(F)(F)F)c5)ccc3C)C4)cn2)CC1,0.03 µM,0.264 µM,0.071 µM,0.007 µM,–,0.028 µM,1.41 µM,21.4%,Active,> 100%,19.2%,21.2%,89.7%,23%,29.8%,68%,–,–
Cc1ccc(NC(=O)c2cccc(C(F)(F)F)c2)cc1N1Cc2cnc(Nc3ccccc3)nc2N(C)C1=O,–,1.79 µM,0.38 µM,0.047 µM,–,0.037 µM,–,–,–,–,–,–,–,–,–,–,–,–
Cc1ccc(Nc2ncc3c(n2)N(C)C(=O)N(c2cc(NC(=O)c4ccccc4)ccc2C)C3)cn1,–,2.7 µM,1.47 µM,1.08 µM,–,0.021 µM,–,–,–,–,–,–,–,–,–,–,–,–
Cc1ccc(Nc2ncc3c(n2)N(C)C(=O)N(c2cc(NC(=O)c4cc(-n5cnc(C)c5)cc(C(F)(F)F)c4)ccc2C)C3)cn1,–,> 5 µM,0.238 µM,0.027 µM,–,0.053 µM,–,–,–,–,–,–,–,–,–,–,–,–
Cc1cc(Nc2ncc3c(n2)N(C)C(=O)N(c2cc(NC(=O)c4ccc(CN5CCC(N(C)C)C5)c(C(F)(F)F)c4)ccc2C)C3)n(C)n1 (stereo not given),–,0.509 µM,0.123 µM,0.017 µM,–,0.011 µM,–,–,–,–,–,–,–,–,–,–,–,–
CCN1CCN(C(=O)c2ccc(Nc3ncc4c(n3)N(C)C(=O)N(c3cc(NC(=O)c5ccc(CN6CCC(N(C)C)C6)c(C(F)(F)F)c5)ccc3C)C4)cn2)CC1 (stereo not given),–,0.704 µM,0.094 µM,0.014 µM,–,0.021 µM,–,–,–,–,–,–,–,–,–,–,–,–
CCN1CCN(c2ccc(Nc3ncc4c(n3)N(C)C(=O)N(c3cc(NC(=O)c5cccc(C(F)(F)F)c5)ccc3C)C4)cc2)CC1,0.04 µM,0.559 µM,0.083 µM,0.008 µM,–,0.02 µM,0.839 µM,21.3%,Active,> 100%,19.7%,20.9%,92.1%,34.3%,46.7%,79.8%,–,–
Cc1ccc(NC(=O)c2cccc(C(F)(F)F)c2)cc1N1Cc2cnc(Nc3cnn(C)c3)nc2N(C)C1=O,0.042 µM,0.352 µM,0.1 µM,0.006 µM,–,0.02 µM,1.12 µM,71.3%,Active,> 100%,98.4%,73.3%,88%,42.9%,78.8%,78.8%,–,–
Cc1ccc(Nc2ncc3c(n2)N(C)C(=O)N(c2cc(NC(=O)c4ccc(C)c(C(F)(F)F)c4)ccc2C)C3)cn1,0.394 µM,0.87 µM,0.387 µM,0.039 µM,Active,0.02 µM,19.4 µM,–,–,–,–,–,–,–,–,–,–,–
CC(=O)N1CCN(c2ccc(Nc3ncc4c(n3)N(C)C(=O)N(c3cc(NC(=O)c5ccc(CN6CCC(N(C)C)C6)c(C(F)(F)F)c5)ccc3C)C4)cn2)CC1 (stereo not given),–,0.187 µM,0.041 µM,0.016 µM,–,0.025 µM,–,–,–,–,–,–,–,–,–,–,–,–
Cc1ccc(NC(=O)c2cccc(C(F)(F)F)c2)cc1N1Cc2cnc(NC3CCCCC3)nc2N(C)C1=O,–,5.22 µM,2.45 µM,0.925 µM,–,0.06 µM,–,–,–,–,–,–,–,–,–,–,–,–
Cc1ccc(Nc2ncc3c(n2)N(C)C(=O)N(c2cc(NC(=O)c4ccc(CN5CCN(C)CC5)c(C(F)(F)F)c4)ccc2C)C3)cn1,–,0.818 µM,0.316 µM,0.005 µM,–,0.026 µM,–,–,–,–,–,–,–,–,–,–,–,–
Cc1ccc(Nc2ncc3c(n2)N(C)C(=O)N(c2cc(NC(=O)c4ccc(-n5cccc5)c(C(F)(F)F)c4)ccc2C)C3)cn1,0.267 µM,0.317 µM,0.069 µM,0.024 µM,–,0.01 µM,> 25 µM,–,–,–,–,–,–,–,–,–,100,Active
Cc1ccc(Nc2ncc3c(n2)N(C)C(=O)N(c2cc(NC(=O)c4cc(N5CCOCC5)cc(C(F)(F)F)c4)ccc2C)C3)cn1,0.26 µM,1.65 µM,0.284 µM,0.045 µM,–,0.026 µM,2.81 µM,–,–,–,–,–,–,–,–,–,–,Active
Cc1ccc(Nc2ncc3c(n2)N(C)C(=O)N(c2cc(NC(=O)c4cc(N5CCC(O)CC5)cc(C(F)(F)F)c4)ccc2C)C3)cn1,0.143 µM,0.671 µM,0.118 µM,0.072 µM,–,0.04 µM,2.18 µM,–,–,–,–,–,–,–,–,–,–,Active
